# Assay results taken from PubChem BioAssay AID1885 (Broad Institute, 2009).
# In all, about 300,000 compounds went through this assay and about 4,400 (1.5%) were called active. Shown is part of a subset that was picked to be rich in actives. A number with no mark means an inactive call.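 How the source made its calls: active means mean inhibition across valid replicates above about 55% (limit read from the data); inconclusive means mean below that limit but half or more replicates reach it; inactive means mean below it, under half of replicates reach it.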
# Assay: Trypanosoma cruzi replication blockers in host cells – luminescence, NIH3T3 host cells, primary screen (AID 1885);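 further: signal also drops with host cell toxicity which is not excluded here; 0% = plate median of DMSO wells and 100% = zero luminescence signal; higher percent means less beta-gal luminescence so fewer parasites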
# Details: T. cruzi beta-gal in NIH3T3, luminescence, 90 h; hits give high values; concentration not given here
# In short: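 compound dosing = single 50 nL compound addition per well in DMSO | material = NIH/3T3 host cells with β-galactosidase reporter T. cruzi | input = 5,000 host fibroblasts per well | timing = ≥90 h infection period, 3 h prior cell attachment | read-out basis = percent inhibition of parasite-derived β-gal signal | detection = GalScreen β-gal luminescence, detergent lysis, 60 min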
row,Compound,inhibition
1,O=C(C1=C[C@H](c2coc3ccccc3c2=O)C[C@H](OCc2ccc(CO)cc2)O1)N1CCN(Cc2ccccc2)CC1,33.6%
2,NC(=O)C1(N2CCCCC2)CCN(C2CC(=O)N(Cc3ccc(N4CCCC4=O)cc3)C2=O)CC1 (centres undefined),7.91%
3,CN(CCOc1ccccc1)C(=O)c1cc(COc2c(F)cccc2F)on1,-2.25%
4,Cc1sc2ncnc(N3CCC(C(=O)Nc4nc5ccc(Cl)cc5s4)CC3)c2c1C,27%
5,COc1ccc(CNC(=O)C2CCN(C(=O)c3ccccc3)CC2)cc1,-1.19%
6,COc1ccc(CSc2nc(N3CCOCC3)c3c(c2C#N)CC(C)(C)OC3)cc1,60.5% (active)
7,Cc1cc(Cl)ccc1OCc1nc(-c2ccncc2)no1,74.8% (active)
8,CCN(CC(=O)NCc1cccs1)S(=O)(=O)c1ccc(NC(C)=O)cc1,-2.26%
9,COc1ccc(OC)c(NC(=O)c2ccc3c(c2)C(=O)N(c2ccc(OC(C)=O)cc2)C3=O)c1,-18%
10,O=C(NCCS(=O)(=O)N1CCN(c2ccc(F)cc2)CC1)c1ccc2c(c1)OCO2,-12.2%
11,CCOc1ccc(N(C)Cc2cc(=O)oc3ccc(OC)cc23)cc1,79.2% (active)
12,COc1ccc(C2CC(c3ccc(C)cc3)Nc3nc(N)nn32)cc1 (centres undefined),61.3% (active)
13,CCCCn1c(N)c(N(CCOC)C(=O)c2cccc(S(=O)(=O)N(C)c3ccccc3)c2)c(=O)[nH]c1=O,2.71%
14,O=C1c2ccccc2S(=O)(=O)c2cc(N3CCN(c4ccccn4)CC3)ccc21,-2.13%
15,CN(C)CCN(C(=O)CN1C(=O)c2ccccc2C1=O)c1nc2cc3c(cc2s1)OCCO3,66.3% (active)
16,CCN(CC)c1ccc(S(=O)(=O)N2CCCCC2)cc1NC(=O)C1=COCCO1,61% (active)
17,CC(C)(C)c1cc(C(=O)N/N=C/c2ccc([N+](=O)[O-])s2)n[nH]1,57.6% (active)
18,CCOc1ccc(C(=O)NCC(=O)N2CCCCCCC2)cc1OCC,17.5%
19,CCCCn1c(N)c(N2CCOCC2)c(=O)n(CC(=O)NCCc2ccccc2)c1=O,-20%
20,CCN(C(=O)COC(=O)C1CCN(S(=O)(=O)c2ccc(C)c(C)c2)CC1)C1CCS(=O)(=O)C1 (centres undefined),-2.19%
21,CC(C)CC(O)C1CCN(C(=O)CCc2nnc(-c3ccc4c(c3)OCO4)o2)CC1 (centres undefined),3.35%
22,Cc1ccc(C(=O)N2CCC(n3nccc3NC(=O)Nc3cccc(F)c3)CC2)cn1,-8.51%
23,O=C(NCCCn1ccnc1)c1ccccc1F,7.44%

row,Compound,inhibition
1,CCCCCN(C(=O)CCC(=O)OCCOc1ccc(OC)cc1)c1c(N)n(CCCC)c(=O)[nH]c1=O,8.8%
2,COc1ccc2c(CC(=O)OCC(=O)Nc3ccccc3[N+](=O)[O-])coc2c1,16.9%
3,Cc1ccc(C)c(NC(=S)NNC(=O)c2csc(C)c2)c1,6.88%
4,COC(=O)c1c(-c2ccsc2)oc2ccc(-c3cc(OC)c(OC)c(OC)c3)cc12,34%
5,CSc1ccc(/C=C2\NC(=O)NC2=O)cc1,-13.1%
6,O=S(=O)(ON(c1ccccc1)S(=O)(=O)c1ccccc1)c1ccccc1,-3.86%
7,CCn1cc(/C=C(\NC(=O)c2ccc(C)cc2)C(=O)NCCN2CCOCC2)c2ccccc21,-0.43%
8,CN(CC(=O)Nc1ccc(F)cc1)CC(=O)Nc1ccc(Cl)c(S(=O)(=O)N2CCOCC2)c1,-1.87%
9,Cc1cc2c(C)nc(N/N=C/c3ccccc3)nc2o1,22.4%
10,COc1cccc(COc2ccc(N(C)S(=O)(=O)c3ccccc3)cc2)c1,9.64%
11,COc1ccccc1OCCNC(=O)c1cc([N+](=O)[O-])cc([N+](=O)[O-])c1,72.3% (active)
12,COc1ccc(CC(=O)Nc2ccc3c(c2)CCC3)cc1S(=O)(=O)N1CCOCC1,-10.7%
13,CC(C)c1ccc(NC(=S)NNc2ccc(Cl)c(C(=O)O)c2)cc1,14.4%
14,Fc1cc(Br)ccc1NC(=S)Nc1cccnc1,-15.3%
15,O=C(Nc1ccc2ccccc2c1)Nc1ccc2snnc2c1,57.6% (active)
16,O=C(NCCCN1CCOCC1)c1ccc(N2CCCC2)c([N+](=O)[O-])c1,8.18%
17,Cc1ccc(S(=O)(=O)N(C)C)cc1NC(=O)COC(=O)/C=C/c1cccs1,-8.51%
18,CCCCN(C(=O)c1ccc(S(=O)(=O)N2CCOCC2)cc1)C1CCS(=O)(=O)C1 (centres undefined),-3.57%
19,O=C(COC(=O)c1ncc(Cl)c(Cl)c1Cl)NNC(=O)c1ccccc1,-29.7%
20,CCN(CC)c1ccc(S(=O)(=O)N2CCOCC2)cc1NC(=O)CSc1cccc[n+]1[O-],5.13%
21,Fc1ccccc1COc1cccc2cccnc12,-0.777%
22,O=C(Nc1ccc(F)c([N+](=O)[O-])c1)C1CC(=O)N(Cc2ccccc2)C1 (centres undefined),11.3%
23,CC(C)n1c(=O)[nH]c2cc(C(=O)Nc3ccccc3)ccc21,-5.92%

row,Compound,inhibition
1,CC1CCC2CCCCC2N1C(=O)c1cc([N+](=O)[O-])cc([N+](=O)[O-])c1 (centres undefined),56% (active)
2,C/C(=N\NC(=O)Cc1ccc(Br)cc1)c1cccnc1,-9.89%
3,Cc1ccc(S(=O)(=O)N2CCN(C(=O)c3ccccc3-c3nc4ccccc4s3)CC2)c(C)c1,-3.66%
4,Cc1ccc(C)c(NC(=S)NNC(=S)Nc2ccc(C(C)C)cc2)c1,65.3% (active)
5,Cc1ccccc1NC(=O)NCC1CCN(Cc2cccc(Cl)c2)CC1,57.5% (active)
6,O=C(O)CN1CCN(C(c2ccccc2)c2ccccc2)CC1,-9.78%
7,Cc1ncc(CO)c(/C=N/NC(=O)c2cccc(S(=O)(=O)N3CCCC3)c2)c1O,-9.29%
8,CC(C)c1nc(N2CCOCC2)c(C#N)c2c1COC(C)(C)C2,12.5%
9,Cc1cc(S(=O)(=O)Nc2ccc(C(=O)NCC(c3ccco3)N3CCCC3)cc2)ccc1F (centres undefined),63.7% (active)
10,COc1ccc(NS(=O)(=O)c2ccc(C)c(C(=O)NCC(c3cccs3)N3CCOCC3)c2)cc1 (centres undefined),20.6%
11,Cc1ccc(NS(=O)(=O)c2ccc3c(c2)NC(=O)CO3)cc1,5.83%
12,COc1ccccc1C(=O)NC(=O)COC(=O)C1CC1,5.64%
13,N#CCN(C(=O)COC(=O)C1CC2CCCC(C1)C2=O)c1ccccc1 (centres undefined),-10.6%
14,Cc1nn(CCOc2ccc(Br)cc2)c(C)c1[N+](=O)[O-],10.6%
15,CC(C)CN(C(=O)COC(=O)c1ccc(Cl)c(N)c1)c1c(N)n(Cc2ccccc2)c(=O)[nH]c1=O,10.2%
16,COc1ccc2nc(N3CCN(C(=O)c4ccc([N+](=O)[O-])o4)CC3)sc2c1,60.2% (active)
17,COc1cc(N)c(Cl)cc1C(=O)OCC(=O)c1ccc2c(c1)NC(=O)CO2,-2.39%
18,O=C(NCC(c1ccco1)N1CCc2ccccc2C1)c1ccccc1Cl (centres undefined),-5.54%
19,CC(NS(=O)(=O)c1ccc(Br)cc1)C(=O)NCC1CCCO1 (centres undefined),0.0781%
20,CCOC(=O)C1(CCOC)CCN(Cc2cc3ccccc3s2)CC1,6.96%
21,COc1ccc(CNc2ccc3c(c2)CCC3)cc1OC,65.6% (active)
22,CCN1C(=O)[C@H]2[C@@H](c3ccc(-c4ccc(F)cc4)cc3)N[C@@](Cc3ccccc3)(C(=O)OC)[C@H]2C1=O,41.5%
23,CN(CC(=O)Nc1ccccc1Cl)C(=O)c1ccccc1SCC(=O)N1CCCC1,2.13%

row,Compound,inhibition
1,COc1cccc(NC(=O)NCc2ccc(F)cc2)c1,1.25%
2,O=C(CSc1ccccn1)N1CCN(S(=O)(=O)c2ccc(Cl)cc2)CC1,-3.29%
3,CCc1ccc(N2CC(C(=O)Nc3ccc(S(=O)(=O)Nc4nccs4)cc3)CC2=O)cc1 (centres undefined),-8.72%
4,O=C(NCCNc1ccc([N+](=O)[O-])cc1)c1cccc2c(Br)cccc12,5.94%
5,Cn1nc([N+](=O)[O-])nc1Sc1ccc(C(C)(C)C)cc1,27%
6,CCOc1ccc(OCc2cccc(C(=O)N(CC)CC)c2)cc1,14.3%
7,CC(OC(=O)C1CC(=O)N(Cc2ccccc2)C1)C(=O)Nc1ccccc1[N+](=O)[O-] (centres undefined),-2.86%
8,Cc1occc1C(=O)NNC(=S)NCC(C)C,-18.5%
9,COc1cc(C(=O)OCC(=O)N(CC(C)C)C2CCS(=O)(=O)C2)ccc1OCC(C)C (centres undefined),1.65%
10,COc1ccc(C2CC(c3ccc([N+](=O)[O-])cc3)=NN2C(C)=O)cc1 (centres undefined),4.42%
11,COC(=O)C1=CN(Cc2ccc(OC)c(OC)c2)C=C(C(=O)OC)C1c1cccs1,65% (active)
12,COc1cccc(C(=O)NCCS(=O)(=O)NCC2CCCO2)c1 (centres undefined),-7.57%
13,O=C(/C=C/Sc1ncn[nH]1)c1ccc(Cl)cc1,56.1% (active)
14,CCCc1cc(=O)[nH]c(SCC(=O)c2c(N)n(CC(C)C)c(=O)n(C)c2=O)n1,-8.24%
15,OC(COCCC12CC3CC(CC(C3)C1)C2)CN1CCCCC1 (centres undefined),62% (active)
16,CCOc1ccc(CCNC(=O)C(CC)n2nc(C)n3c(cc4sccc43)c2=O)cc1OCC (centres undefined),59.3% (active)
17,Cc1ccc(-c2ccc(/C=N/NC(=O)CN3CCOCC3)o2)cc1[N+](=O)[O-],-11.4%
18,CCCCN(CCCC)CCCNC(=O)CN1C(=O)COc2ccc(S(=O)(=O)N3CCC(C)CC3)cc21,10.4%
19,CCc1ccc2c(c1)C1(NN=C(c3ccccc3)S1)C(=O)N2 (centres undefined),73% (active)
20,Oc1c(C(c2ccccn2)N2CCOCC2)ccc2cccnc12 (centres undefined),10.2%
